TLR4-MyD88 BLA = blocks binding of human TLR4 to MyD88 | HeLa CL3-4 TLR4/MyD88 BLA complementation, FRET ratio | inhibition, % at 8.4 µM | 200,000 compounds, 0.18% hits; in the data active = inhibition above about 25%
TLR9-MyD88 inh = blocks human TLR9 binding to MyD88 | Q9NR96+Q99836 | CHO BLA complementation TLR9-MyD88, CCF4 FRET ratio | inhibition, % at 4.98 µM | 340,000 compounds, 0.21% hits;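 active = inhibition above the mean over all tested compounds plus 3 SD, cut at about 21% in these data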
SR-BI uptake up = SR-BI HDL lipid transfer activation. CHO ldlA[mSR-BI] cells, DiI-HDL uptake fluorescence, 3 h; 100 = double the neutral-control signal. activation, % at 12.5 µM. 320,000 compounds, 0.096% hits;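 active = mean replicate activation of at least 60% and every replicate at or above 60%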
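Test system: SR-BI-overexpressing, LDLR-lacking CHO cells; Medium: Ham's F12 with 0.5% BSA, HEPES 25 mM, pH 7.4; Schedule: 3 h, 37 °C; Technique: bottom-read fluorescence, 550/595 nm.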
Hep lipid drop = hepatic lipid droplet formation modulation. AML12 mouse hepatocytes, oleate lipid droplets, BODIPY imaging. inhibition, % at 6.5 µM. 240,000 compounds, 0.4% hits. AID 1656;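 active = lipid droplet intensity inhibited by at least 50%, with more than 500 cells counted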
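Assay system: AML12 hepatocytes (mouse) / Also added: 100 µM oleic acid challenge / Times: overnight treatment with compound plus oleate / Detection: high-content imaging of BODIPY-stained droplets and DAPI nuclei / Evaluation: % inhibition of lipid droplet signal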
NOD2-RIPK2 inh = NOD2-RIPK2 protein interaction inhibition. O43353. CHO BLA complementation NOD2-RIPK2, CCF4 ratio. inhibition, % at 4.98 µM. 360,000 compounds, 0.38% hits. AID 624267; in the data active = inhibition above about 21%
SR-BI DiI inh = blocks mouse SR-BI lipid uptake from DiI-HDL. 320,000 compounds, 0.96% hits. ldlA[mSR-BI] CHO cells, DiI-HDL uptake fluorescence, 3 h. inhibition, % at 12.5 µM;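 active = mean replicate inhibition of at least 70% and a set share of replicates each scoring 70 or more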
Target sequence (Q61009 whole entry, looked up): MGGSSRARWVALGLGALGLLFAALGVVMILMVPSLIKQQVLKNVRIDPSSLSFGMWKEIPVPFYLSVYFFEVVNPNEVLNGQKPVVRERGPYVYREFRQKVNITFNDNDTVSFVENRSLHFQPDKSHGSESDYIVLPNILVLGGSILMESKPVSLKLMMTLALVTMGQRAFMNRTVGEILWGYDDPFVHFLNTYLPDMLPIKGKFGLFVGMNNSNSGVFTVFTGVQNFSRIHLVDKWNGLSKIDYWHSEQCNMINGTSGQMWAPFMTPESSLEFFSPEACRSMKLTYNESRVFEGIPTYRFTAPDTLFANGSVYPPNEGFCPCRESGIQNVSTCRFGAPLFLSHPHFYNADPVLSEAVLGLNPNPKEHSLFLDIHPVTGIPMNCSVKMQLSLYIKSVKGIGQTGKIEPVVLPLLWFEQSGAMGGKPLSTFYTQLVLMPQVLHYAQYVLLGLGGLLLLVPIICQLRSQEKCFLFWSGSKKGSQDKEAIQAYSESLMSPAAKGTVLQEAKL
TLR9-MyD88 conf = TLR9-MyD88 interaction inhibition, confirmation. shares compounds with TLR9-MyD88 inh. CHO TLR9/MyD88 BLA complementation, CCF4 FRET ratio. inhibition, % at 4.98 µM. 680 compounds, 51% hits;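 active = mean inhibition across three repeats above about 21% taken from the earlier screen, limit read from the data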;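 note: blue over green emission ratio reports constitutive TLR9 MyD88 association via BLA complementation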
BLA counter = counter-screen for TLR9-MyD88 inhibitors: non-selective beta-lactamase inhibitors; AID 540251; shares compounds with TLR9-MyD88 inh; 680 compounds, 7% hits; CHO-BLA cells, CCF4 FRET ratio, BLA reporter; inhibition, % at 4.98 µM;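 active = mean inhibition above a 50% cutoff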;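 note: counterscreen of TLR9-MyD88 hits on CMV-driven BLA in CHO-K1 cells; higher means less blue over green ratio so more BLA blockade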
TLR9 CHO tox = CHO cell toxicity counter-screen for TLR9-MyD88 inhibitors | shares compounds with TLR9-MyD88 inh | TLR9-MyD88 CHO cells cytotoxicity, luminescence | inhibition, % at 4.98 µM | 680 compounds, 39% hits | AID 588336; in the data active = inhibition above about 11%
Each line names hits and unclear results; the compound was inactive in the other large screens (follow-up assays come after a bar, where shown). Most compounds without a hit are left out; they make up all but 1.6% or so of the library.

CCC(=O)NC(NC(=S)Nc1cccc2cccnc12)C(Cl)(Cl)Cl (stereo unspecified)	none
COc1cccc(C(O)c2ncc(-c3ccc(C(F)(F)F)cc3)[nH]2)c1 (stereo unspecified)	none (no result: TLR4-MyD88 BLA, TLR9-MyD88 inh, SR-BI uptake up, Hep lipid drop, SR-BI DiI inh)
COc1ccccc1-n1cnnc1SCC(=O)c1ccc[nH]1	none
COc1cc(/C=C/C(=O)c2ccc3c(c2)OCO3)cc(Cl)c1O	TLR9-MyD88 inh 21.9 (no result: TLR4-MyD88 BLA, Hep lipid drop) | TLR9-MyD88 conf inactive | BLA counter inactive | TLR9 CHO tox inactive
COc1ccc(CN2C[C@@H](CO)O[C@@H](n3cnc4c(NCc5ccco5)ncnc43)C2)cc1	none (no result: TLR4-MyD88 BLA, TLR9-MyD88 inh, SR-BI uptake up, Hep lipid drop, SR-BI DiI inh)
CCC(C)NC(=O)COc1ccccc1[N+](=O)[O-] (stereo unspecified)	none
O=c1c2cc([N+](=O)[O-])ccc2sn1-c1ccccc1	TLR9-MyD88 inh 29.1 (no result: TLR4-MyD88 BLA, SR-BI uptake up, Hep lipid drop, SR-BI DiI inh) | TLR9-MyD88 conf 37.1 | BLA counter inactive | TLR9 CHO tox 87.1
COc1ccc2oc(=O)c(-c3nnc(N)s3)cc2c1	TLR9-MyD88 inh 21.1 | TLR9-MyD88 conf inactive | BLA counter inactive | TLR9 CHO tox inactive
COc1ccc(OC)c(/C=C/c2nc3ccccc3[nH]c2=O)c1	TLR9-MyD88 inh 27.9 (no result: TLR4-MyD88 BLA) | TLR9-MyD88 conf 29.6 | BLA counter inactive | TLR9 CHO tox inactive
Cc1cc(C)cc(OCc2nnc(N)s2)c1	none (no result: TLR4-MyD88 BLA)
O=[N+]([O-])c1ccc(N2CCN(S(=O)(=O)c3ccccc3[N+](=O)[O-])CC2)cc1NCc1cccnc1	none
O=C(Nc1ccccc1N1CCCC1)c1cccc(-c2cc3ccccc3oc2=O)c1	none
N#CC1=C(N)OC2=C(CC/C2=C\c2ccccc2Cl)C1c1ccccc1Cl (stereo unspecified)	TLR9-MyD88 inh 32.5 | TLR9-MyD88 conf inactive | BLA counter inactive | TLR9 CHO tox inactive
COc1ccccc1NC(=O)CN1CCN(CC(=O)Nc2ccc(F)cc2)CC1	none
O=C1C=CC(=O)N1c1ccccc1N1C(=O)C=CC1=O	TLR9-MyD88 inh 46.4 (no result: TLR4-MyD88 BLA, Hep lipid drop) | TLR9-MyD88 conf 66.2 | BLA counter inactive | TLR9 CHO tox 99.0
COc1ccc(C(=O)NCCc2ccccc2)cc1[N+](=O)[O-]	none (no result: TLR4-MyD88 BLA)
O=C(N/N=C/c1c(O)n(-c2ccc(Cl)cn2)c(=O)c2ccccc12)c1ccncc1	TLR9-MyD88 inh 21.1 | TLR9-MyD88 conf inactive | BLA counter inactive | TLR9 CHO tox inactive
CSc1ccc(/C=N/n2c(COc3ccccc3)n[nH]c2=S)cc1	TLR9-MyD88 inh 22.0 (no result: TLR4-MyD88 BLA) | TLR9-MyD88 conf inactive | BLA counter inactive | TLR9 CHO tox inactive
Cc1ccc(NC(=O)c2sc3ncn(CC(=O)N4CCN(c5ccccn5)CC4)c(=O)c3c2C)cc1Cl	none (no result: TLR4-MyD88 BLA)
CC(=O)c1c(C)[nH]c(C(=O)OCC(=O)Nc2ccc(Cl)c(S(=O)(=O)N(C)C)c2)c1C	none (no result: TLR4-MyD88 BLA, SR-BI uptake up, SR-BI DiI inh)
COc1cc(C(=O)Nc2ccc(C(C)=O)cc2)c(Br)c(OC)c1OC	TLR9-MyD88 inh 21.4 | TLR9-MyD88 conf inactive | BLA counter inactive | TLR9 CHO tox inactive
Nc1cccc(N2C(=O)c3cccc4c(N)ccc(c34)C2=O)c1	none (no result: TLR4-MyD88 BLA)
CC(=O)c1cccc2c1OC(C)C(=O)N2Cc1ccc(Cl)cc1 (stereo unspecified)	none (no result: TLR4-MyD88 BLA, TLR9-MyD88 inh, SR-BI uptake up, Hep lipid drop, SR-BI DiI inh)
O=C(Nc1cccc(C(F)(F)F)c1)C1CC(=O)N(CCc2ccccc2)C1 (stereo unspecified)	none (no result: TLR4-MyD88 BLA, Hep lipid drop)
Cc1ccc(N2C(=O)Cc3ccccc3C2=O)cc1	TLR9-MyD88 inh 22.2 (no result: TLR4-MyD88 BLA, SR-BI uptake up, SR-BI DiI inh) | TLR9-MyD88 conf 41.6 | BLA counter inactive | TLR9 CHO tox inactive
Cc1nn(C)cc1/C=C/C(=O)c1ccccc1	none
O=C(OCn1ncc(Cl)c(Cl)c1=O)c1ccccc1Cl	TLR9-MyD88 inh 31.4, NOD2-RIPK2 inh 53.5 (no result: Hep lipid drop) | TLR9-MyD88 conf 27.8 | BLA counter inactive | TLR9 CHO tox 98.6
Cc1ccc(/C=C2/NC(=O)N(Cc3ccc(Br)cc3)C2=O)o1	TLR9-MyD88 inh 22.2 | TLR9-MyD88 conf inactive | BLA counter inactive | TLR9 CHO tox 13.2
CN=c1scc(-c2cccs2)n1/N=C/c1ccccc1O	TLR9-MyD88 inh 26.2 | TLR9-MyD88 conf inactive | BLA counter inactive | TLR9 CHO tox inactive
COc1cccc(/C=C/C(=C2/C(=O)N(c3ccccc3)N=C2C)c2ccccc2)c1OC	none
CC(C)(C)c1ccc(C2=CC(c3ccccc3F)n3ncnc3N2)cc1 (stereo unspecified)	TLR9-MyD88 inh 22.2 (no result: TLR4-MyD88 BLA, Hep lipid drop) | TLR9-MyD88 conf inactive | BLA counter inactive | TLR9 CHO tox inactive
CCOc1ccc(N=Nc2c(C)[nH]n(-c3ccccc3)c2=O)cc1	none (no result: TLR4-MyD88 BLA)
Cc1cccc(C)c1NC(=O)C1c2ccccc2OCC(=O)N1CCc1c[nH]c2ccccc12 (stereo unspecified)	none (no result: TLR4-MyD88 BLA, TLR9-MyD88 inh, SR-BI uptake up, Hep lipid drop, SR-BI DiI inh)
CC(=O)Nc1ccc(-c2ccnc3c2CC(C(=O)Nc2cccc(OC(F)(F)F)c2)O3)cc1 (stereo unspecified)	none (no result: TLR4-MyD88 BLA, TLR9-MyD88 inh, SR-BI uptake up, Hep lipid drop, SR-BI DiI inh)
O=[N+]([O-])c1ccc(Sc2cccc[n+]2[O-])c2nonc12	TLR9-MyD88 inh 55.4, NOD2-RIPK2 inh 88.8 (no result: TLR4-MyD88 BLA) | TLR9-MyD88 conf 59.0 | BLA counter inactive | TLR9 CHO tox 100.9
COc1ccc(CN2CCNC(=O)C2CC(=O)NCCCC2CCCC2)c(C)c1C (stereo unspecified)	none (no result: TLR4-MyD88 BLA)

Screens: PubChem BioAssay, several laboratories
